Compound activity deposited in PubChem BioAssay by several laboratories.
NR2E3 ag-1 = human photoreceptor-specific nuclear receptor agonism; CHO-S Gal4-NCOR/VP16-NR2E3 two-hybrid, luciferase; inhibition of corepressor binding, % at 3.98 µM; actives 0.35% (n = 360,000); AID 602229;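 active = inhibition above the mean of all tested compounds plus 3 SD, cut at about 70% in these data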;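 note: 0% = DMSO with NR2E3 transfected cells and 100% = cells lacking NR2E3 construct; higher means lower luciferase signal from less NR2E3 corepressor binding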
Target sequence (Q9Y5X4 whole entry, looked up, the tested form may be a part): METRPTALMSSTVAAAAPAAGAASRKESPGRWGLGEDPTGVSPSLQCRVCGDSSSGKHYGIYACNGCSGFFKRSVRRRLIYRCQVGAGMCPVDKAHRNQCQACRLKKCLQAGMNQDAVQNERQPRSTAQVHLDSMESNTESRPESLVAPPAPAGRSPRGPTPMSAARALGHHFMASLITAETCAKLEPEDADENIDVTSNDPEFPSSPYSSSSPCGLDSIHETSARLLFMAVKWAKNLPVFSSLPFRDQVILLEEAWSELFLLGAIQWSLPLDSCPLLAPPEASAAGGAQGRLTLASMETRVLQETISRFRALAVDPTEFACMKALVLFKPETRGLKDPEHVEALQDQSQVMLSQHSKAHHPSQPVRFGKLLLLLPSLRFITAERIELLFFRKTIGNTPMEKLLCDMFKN
miR-122 sensor = blocks miR-122 activity in Huh7 sensor cells | activation (reporter increase), % at 12.5 µM | Huh7 miR-122 Renilla luciferase sensor, 48 h; neutral wells = 0, positive control = 100 | actives 0.3% (n = 340,000) | AID 602342;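 active = mean replicate activation score at least 90 and every replicate individually at or above 90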;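 note: higher luciferase means less miR-122 activity so hits act as miR-122 inhibitors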
697 NFkB inh = lowers PMA/ionomycin-induced NF-kB signal in 697 B cells; 697 B-cell NF-kB luciferase reporter, 16 h; actives 0.33% (n = 330,000); inhibition, % at 4 µM; in the data active = inhibition above about 35%
Jurkat NFkB inh = inhibitors of the PMA/ionomycin-induced NF-kB reporter in Jurkat cells; PMA/ionomycin-induced NF-kB luciferase reporter, luminescence; inhibition, % at 4 µM; actives 0.53% (n = 330,000); in the data active = inhibition above about 50%
NR2E3 ag-2 = activates human photoreceptor nuclear receptor NR2E3; inhibition of corepressor binding, % at 4.78 µM; GST-NR2E3/biotin-RetCOR TR-FRET, 1536-well; AID 2300; actives 0.12% (n = 320,000);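 active = percent inhibition above the cutoff of mean plus 3 SD of all tested compounds, set per screening campaign, cut at about 20% in these data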;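 note: 0% = DMSO wells and 100% = biotin wells as full block of FRET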
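Assay system: NR2E3–RetCOR corepressor complex. Quantity: 1.35 nM GST-NR2E3. Buffer or medium: pH 7.5 Tris-based buffer. Reagent: biotinylated RetCOR corepressor at 7 nM final. Schedule: 5 h at 4 °C. Detection: TR-FRET, emission read at 617 and 671 nm. Replicates: one well per compound, singlicate testing.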
FGF22 binding = shifts melting point of recombinant human FGF22. activity (Tm shift, normalised), % at 9.99 µM. actives 1.5% (n = 340,000). recombinant FGF22 thermal shift, SYPRO orange fluorescence; percent of sucrose octasulfate shift, DMSO zero. Q9HCT0;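 active = mean Tm shift, scaled 0 neutral to 100 positive control, at about 1.3% or above, every replicate too, limit read from the data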
Target sequence (Q9HCT0 whole entry, looked up): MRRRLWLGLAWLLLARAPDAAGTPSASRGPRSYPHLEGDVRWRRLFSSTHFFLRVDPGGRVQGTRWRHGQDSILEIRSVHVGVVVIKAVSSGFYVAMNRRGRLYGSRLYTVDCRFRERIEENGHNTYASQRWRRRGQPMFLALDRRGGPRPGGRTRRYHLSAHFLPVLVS
Jurkat NFkB conf = inhibitors of the PMA/ionomycin-induced NF-kB reporter in Jurkat cells, retest; Jurkat NF-kB luciferase, 16 h; actives 27% (n = 2,700); shares compounds with Jurkat NFkB inh; inhibition, % at 4 µM;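 active = inhibition reaching about 45% at 4 µM in either replicate, limit read from the data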;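 note: plate controls were PMA/ionomycin stimulated DMSO wells for no effect and unstimulated DMSO wells for full effect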
Numbers without * were called inactive; [ ] = another dose, or the depositor's remark. Shown are actives, neighbours in structure and some others; about 2.2% of the full set was active somewhere.

What do the screens show for `C[C@H](CO)N1C[C@H](C)[C@H](CN(C)S(=O)(=O)c2cccs2)Oc2ccc(NC(=O)NC3CCCCC3)cc2C1=O`?
miR-122 sensor: 1[16.7 µM]; FGF22 binding: 0

How did CCN(CC)c1ccc2nc3ccc(N)cc3[n+](-c3ccccc3)c2c1 do in these assays?
NR2E3 ag-1: 27; 697 NFkB inh: 20; Jurkat NFkB inh: 83*; FGF22 binding: -1; Jurkat NFkB conf: 68*

What do the screens show for `CN1/C(=C/C(=O)c2nc(S(C)(=O)=O)ncc2Cl)C(C)(C)c2ccccc21`?
NR2E3 ag-1: -20; 697 NFkB inh: 9; Jurkat NFkB inh: 57*; NR2E3 ag-2: 0; Jurkat NFkB conf: 26

Results for CC(=O)NC(c1ccco1)c1cc(F)c2cccnc2c1O (stereo not given) ?
NR2E3 ag-1: -31; 697 NFkB inh: -7; Jurkat NFkB inh: 8; NR2E3 ag-2: 3; FGF22 binding: 0

How did COc1ccc(NC(=O)C(=O)NCC(c2ccco2)N2CCc3ccccc32)cc1 (stereo not given) do in these assays?
NR2E3 ag-1: -15; miR-122 sensor: -2; 697 NFkB inh: -66; Jurkat NFkB inh: 64*; NR2E3 ag-2: -2; Jurkat NFkB conf: 12

Results for COc1cccc(/C=N/Nc2ncnc3scc(-c4ccccc4)c23)c1O ?
NR2E3 ag-1: -5; 697 NFkB inh: -20; Jurkat NFkB inh: 73*; NR2E3 ag-2: 0; Jurkat NFkB conf: 57*

Results for Cc1cc2oc3ccc(NCCCn4ccnc4)cc3c(=O)c2cc1C ?
NR2E3 ag-1: -86; 697 NFkB inh: -199; Jurkat NFkB inh: -167; NR2E3 ag-2: 0; Jurkat NFkB conf: -20

What do the screens show for `CCOc1ccc2c(c1)C(C)=CC(C)(C)N2S(=O)(=O)c1ccc(NC(C)=O)cc1`?
NR2E3 ag-1: -3; miR-122 sensor: 26; 697 NFkB inh: -156; Jurkat NFkB inh: 56*; NR2E3 ag-2: 1; FGF22 binding: 0; Jurkat NFkB conf: 58*

How did COc1cccc(-c2ccc([C@@H]3[C@@H](CO)N4CCCCN(CC5CCOCC5)C[C@@H]34)cc2)c1 do in these assays?
miR-122 sensor: 20[16.7 µM]; FGF22 binding: 0

Results for CN1CCN(c2ccc(-c3cccc(NC(=O)COc4ccc(Cl)cc4Cl)c3)nn2)CC1 ?
NR2E3 ag-1: -41; 697 NFkB inh: -110; Jurkat NFkB inh: -170; NR2E3 ag-2: 3; FGF22 binding: 0; Jurkat NFkB conf: -18

What do the screens show for `COc1ccc(-c2cc(-c3cc(C)ccc3O)[nH]n2)cc1`?
NR2E3 ag-1: -126; 697 NFkB inh: 10; Jurkat NFkB inh: 77*; NR2E3 ag-2: 1; FGF22 binding: 42; Jurkat NFkB conf: 38

What do the screens show for `CCNC(=O)[C@H]1[C@H](CO)[C@H]2Cn3c(ccc(C4=CCCC4)c3=O)[C@@H]1N2C(=O)C1CC1`?
miR-122 sensor: -2[16.7 µM]; FGF22 binding: 0

What do the screens show for `C/C=C/c1ccc([C@H]2[C@H](CO)N(C(C)=O)[C@H]2CNC(=O)CC2CC2)cc1`?
miR-122 sensor: 7[16.7 µM]; FGF22 binding: -1

Results for CCOC(=O)c1csc(NC(=O)c2ccccc2)n1 ?
NR2E3 ag-1: -95; miR-122 sensor: -7; 697 NFkB inh: -110; Jurkat NFkB inh: -66; NR2E3 ag-2: -1; FGF22 binding: 0

Results for CC(C)c1ccc(/C=N/NC(=O)c2ccccc2Cl)cc1 ?
NR2E3 ag-1: -41; 697 NFkB inh: -104; Jurkat NFkB inh: 52*; NR2E3 ag-2: 2; FGF22 binding: 1; Jurkat NFkB conf: 10

How did Clc1ccc(OCc2nc(-c3ccccn3)no2)c(Br)c1 do in these assays?
NR2E3 ag-1: -186; miR-122 sensor: -4; 697 NFkB inh: -244; Jurkat NFkB inh: -165; NR2E3 ag-2: 1; FGF22 binding: 0; Jurkat NFkB conf: -119

How did COc1ccc(/C=C2\SC(=S)N(CCCC(=O)Nc3ccc(C(=O)O)cc3)C2=O)cc1OC do in these assays?
NR2E3 ag-1: -9; miR-122 sensor: 5; 697 NFkB inh: 26; Jurkat NFkB inh: -20; NR2E3 ag-2: 4; FGF22 binding: 0

What do the screens show for `CC(C)NC(=O)Nc1ccc2c(c1)C(=O)N([C@H](C)CO)C[C@@H](C)[C@@H](CN(C)C(=O)CCC(F)(F)F)OCCCC[C@@H](C)O2`?
miR-122 sensor: -6[16.7 µM]; FGF22 binding: -1

How did Clc1cccc(Cl)c1/C=N/Nc1c(Cl)cncc1Cl do in these assays?
NR2E3 ag-1: -27; 697 NFkB inh: -35; Jurkat NFkB inh: 73*; NR2E3 ag-2: 1; FGF22 binding: 0; Jurkat NFkB conf: 49

Results for COc1cc(NCCCCCCCN)c2ncccc2c1 ?
NR2E3 ag-1: 5; miR-122 sensor: -10; 697 NFkB inh: -44; Jurkat NFkB inh: 93*; NR2E3 ag-2: 6; Jurkat NFkB conf: 60*

Results for Oc1c(-c2cc(-c3ccco3)[nH]n2)ccc2ccccc12 ?
NR2E3 ag-1: -159; miR-122 sensor: 10; 697 NFkB inh: -147; Jurkat NFkB inh: -156; NR2E3 ag-2: 0; Jurkat NFkB conf: -73

What do the screens show for `C[C@H](O)C#Cc1cnc2c(c1)C(=O)N([C@@H](C)CO)C[C@H](C)[C@@H](CN(C)C(=O)Nc1ccc(F)cc1)O2`?
miR-122 sensor: 3[16.7 µM]; FGF22 binding: 0

How did COc1cc(OC)cc(C(=O)N/N=C/c2ccc(OC)c(COc3ccc(F)cc3)c2)c1 do in these assays?
NR2E3 ag-1: -5; miR-122 sensor: 16; 697 NFkB inh: -41; Jurkat NFkB inh: 52*; NR2E3 ag-2: -2; Jurkat NFkB conf: 24

What do the screens show for `CC(C)c1cc(C(=O)Nc2cccc(Cl)c2)no1`?
NR2E3 ag-1: -132; miR-122 sensor: -16; 697 NFkB inh: -141; Jurkat NFkB inh: -232; NR2E3 ag-2: -2; Jurkat NFkB conf: -91

How did COc1ccc2nc(NC(=O)CSc3nnnn3C3CCCCC3)sc2c1 do in these assays?
NR2E3 ag-1: -19; 697 NFkB inh: 20; Jurkat NFkB inh: 5; NR2E3 ag-2: -1; FGF22 binding: 0

Results for Cc1cc(C)cc(C(=O)N2CC(=O)Nc3ccccc32)c1 ?
NR2E3 ag-1: 9; miR-122 sensor: 27; 697 NFkB inh: 9; Jurkat NFkB inh: 60*; NR2E3 ag-2: 1; Jurkat NFkB conf: 56*

Results for Cc1c(C(=O)Nc2ccc(N3CCOCC3)cc2)cccc1[N+](=O)[O-] ?
NR2E3 ag-1: -27; 697 NFkB inh: 16; Jurkat NFkB inh: 7; NR2E3 ag-2: 1; FGF22 binding: 0
